Screens: PubChem, several laboratories
The list is not random: actives were taken first. Their share in the collection is about 6.5%.
PostGolgi ctrl: growth inhibition of yeast control strain, primary screen, counter-screen for post-Golgi transport modulator project | efflux-deficient yeast background strain, growth absorbance A615, 16 h | inhibition, % at 10 µM | 5% of 98,000 active
PostGolgi yeast: phenotypic screen on post-Golgi transport, primary screen; post-Golgi transport phenotypic cell assay; inhibition, % at 10 µM; AID 739, 2007; 0.9% of 98,000 active;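 note: yeast cells grown in 1536-well plates; yeast grown about 18 h at 30C before absorbance read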
Calb biofilm kill: clotrimazole potentiators killing Candida biofilms, primary screen, with clotrimazole, Alamar Blue; AID 834, 2007; 0.14% of 85,000 active; C. albicans biofilm + clotrimazole; inhibition, % at 6 µM;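 active = inhibition above 20%; inactive = inhibition below 20%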;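 note: preformed 24 hr biofilms exposed to compound for 48 hr; 0% = biofilm without compound and 100% = blank killed by clotrimazole plus chlorhexidine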
Ecoli WT expand: growth inhibitors of wild-type E. coli, primary screen, strain BW25113, expanded library, OD600; OD600 absorbance; growth inhibition, % at 100 µM; 0.15% of 98,000 active;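 active = growth inhibition above about 50% at one test dose, limit read from the data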;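 note: growth measured after 20 h incubation at 37 °C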
tolC growth inh: growth inhibitors of E. coli tolC mutant, primary screen, strain BW25113 ΔtolC::kan, 384-well. OD615. growth inhibition, % at 10 µM (by protocol). 2.2% of 65,000 active;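 active = growth inhibition at or above a cutoff equal to the mean over every tested compound plus 3 SD, cut at about 60% in these data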;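 note: growth measured after 20 h incubation at 37 °C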
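System: E. coli ΔtolC::kan strain BW25113; Buffer or medium: LB broth supplemented with 50 µg/mL kanamycin; Compound: 10 µM final, single dose; Incubation: bacterial growth with compound for 20 h at 37 °C; Signal: A615 absorbance measurement; Evaluation: growth inhibition in percent.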
PTK2B oligo ant: antagonists of Pyk2 self-association, primary screen, Q293 cells, FERM NanoBiT luminescence, HTS | Protein-tyrosine kinase 2-beta (Homo sapiens), Q14289 | active compounds read low | z-score (the deposit names both 25 µM and 10 µM) | 0.83% of 99,000 active | AID 1347419, 2020;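 active = Z-score of -3 or lower, scaled per plate to the spread of control and sample wells; inactive = z-score above -3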;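 note: negative z-score means lost luminescence so less FERM oligomerization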
Target sequence (Q14289 whole entry, looked up): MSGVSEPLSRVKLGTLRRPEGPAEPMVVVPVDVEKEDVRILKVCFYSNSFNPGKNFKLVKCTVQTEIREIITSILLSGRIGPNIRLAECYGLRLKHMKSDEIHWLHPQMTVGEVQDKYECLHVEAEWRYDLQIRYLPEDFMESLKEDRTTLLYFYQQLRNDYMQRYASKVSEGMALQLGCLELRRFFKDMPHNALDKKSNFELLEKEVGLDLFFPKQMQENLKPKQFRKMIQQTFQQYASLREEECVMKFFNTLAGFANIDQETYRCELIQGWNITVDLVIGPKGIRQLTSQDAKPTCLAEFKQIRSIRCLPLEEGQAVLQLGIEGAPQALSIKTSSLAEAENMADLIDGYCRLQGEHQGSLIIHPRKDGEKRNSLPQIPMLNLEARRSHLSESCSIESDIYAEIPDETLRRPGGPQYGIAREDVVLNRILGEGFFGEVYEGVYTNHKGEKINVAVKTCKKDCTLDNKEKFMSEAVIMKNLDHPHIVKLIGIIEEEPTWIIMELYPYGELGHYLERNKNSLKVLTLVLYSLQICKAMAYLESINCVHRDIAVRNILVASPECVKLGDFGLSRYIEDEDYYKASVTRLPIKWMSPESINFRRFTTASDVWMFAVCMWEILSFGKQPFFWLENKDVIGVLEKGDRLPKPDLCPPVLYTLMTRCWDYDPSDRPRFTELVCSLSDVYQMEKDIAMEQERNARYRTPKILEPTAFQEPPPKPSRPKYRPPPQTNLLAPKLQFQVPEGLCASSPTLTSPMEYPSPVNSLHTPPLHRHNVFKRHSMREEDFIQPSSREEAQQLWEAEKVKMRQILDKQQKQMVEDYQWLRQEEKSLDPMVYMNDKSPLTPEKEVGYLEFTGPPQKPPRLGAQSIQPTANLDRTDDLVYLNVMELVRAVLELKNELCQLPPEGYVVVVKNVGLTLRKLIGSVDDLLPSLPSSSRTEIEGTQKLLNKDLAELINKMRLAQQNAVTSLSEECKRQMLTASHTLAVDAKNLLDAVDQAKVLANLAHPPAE
* marks the source's active call; other numbers are inactive results. Cut-off read from the data, not from the text of the source, unless noted: active = inhibition above about 30%; inactive = the rest.

Screening COc1cc(NC2c3ccccc3C(=O)N2Cc2ccc3c(c2)OCO3)cc(OC)c1OC (stereo not drawn) returned PostGolgi ctrl 14.1, PostGolgi yeast -5.8, Calb biofilm kill 7.8 and Ecoli WT expand -1.0.
Screening CCCSc1nc(N2CCOCC2)c2c(c1C#N)CC(C)(C)SC2 returned PostGolgi ctrl 16.4, PostGolgi yeast -1.7, Calb biofilm kill 0.5, Ecoli WT expand -1.0 and PTK2B oligo ant -0.6.
`Cc1cc(Cl)ccc1OC(C)C(=O)Nc1ccccc1N1CCOCC1` (stereo not drawn) gave PostGolgi ctrl 16.0, PostGolgi yeast 0.2, Calb biofilm kill 10.1, Ecoli WT expand -11.0, tolC growth inh 66.1* and PTK2B oligo ant -1.05.
Screening O=c1[nH]c(SCc2cccc(F)c2)nc2c1CCCC2 returned PTK2B oligo ant -0.6.
For COc1ccccc1N1CCN(C(=O)c2oc3cc(C)c(C)cc3c2C)CC1 the results were PostGolgi ctrl 42.3*, PostGolgi yeast -4.4, Calb biofilm kill -1.1, Ecoli WT expand -2.0, tolC growth inh 71.6* and PTK2B oligo ant -0.8.
Screening O=C(c1cc(-c2ccccc2)nc2ccccc12)N1CCOCC1 returned PostGolgi ctrl -4.9, PostGolgi yeast -7.6, Calb biofilm kill 10.3, Ecoli WT expand -12.0, tolC growth inh 2.5 and PTK2B oligo ant -1.13.
`CC1=CCC(C(=O)O)(C(=O)N/N=C/c2cccs2)C(c2ccc(F)cc2)C1` (stereo not drawn) gave PostGolgi ctrl 5.4, PostGolgi yeast -5.3, Calb biofilm kill 7.5, Ecoli WT expand -13.0 and PTK2B oligo ant -0.67.
For Cc1nn2c(-c3ccncc3)nnc2c2ccccc12 the results were PostGolgi ctrl 63.8*, PostGolgi yeast 11.4, Ecoli WT expand 2.0, tolC growth inh 41.9 and PTK2B oligo ant 0.36.
O=C(N/N=C/c1ccccc1O)C1(O)c2ccccc2-c2ccccc21 was read as PTK2B oligo ant -1.09.
c1ccc(OCc2nn3c(Cn4cnc5ccccc54)nnc3s2)cc1 was read as PostGolgi ctrl 41.6*, PostGolgi yeast -4.6, Calb biofilm kill 9.5, Ecoli WT expand 10.0, tolC growth inh 29.2 and PTK2B oligo ant 1.56.
`O=C(NC1CCN(Cc2ccccc2)CC1)C1COc2ccccc2O1` (stereo not drawn) gave PostGolgi ctrl 14.1, PostGolgi yeast 69.8*, Calb biofilm kill 1.0, Ecoli WT expand 2.0, tolC growth inh -10.7 and PTK2B oligo ant 0.82.
O=C(c1ccc(Br)s1)N1CCN(Cc2ccc3c(c2)OCO3)CC1 was read as PostGolgi ctrl 13.4, PostGolgi yeast -19.4, Calb biofilm kill 5.1, Ecoli WT expand 9.0, tolC growth inh 32.2 and PTK2B oligo ant -0.61.
Cc1sc(-c2ccncc2)nc1OC(=O)c1ccc(Cl)cc1 was read as PostGolgi ctrl 36.3*, PostGolgi yeast -0.3, Calb biofilm kill 7.1, Ecoli WT expand -16.0 and PTK2B oligo ant 0.48.
For CCOC(=O)c1c(C)oc2cc3c(C(=O)OCC)c(C)oc3cc12 the results were Calb biofilm kill 2.7.
For COc1ccc(-c2nc3c(n2O)CCCC3=O)cc1OC the results were PostGolgi ctrl -0.8, PostGolgi yeast -6.4, Calb biofilm kill 4.5, Ecoli WT expand 6.0, tolC growth inh 1.8 and PTK2B oligo ant -0.67.
Screening CCN(CC(=O)Nc1c(C(=O)OC)[nH]c2ccc(C)cc12)c1ccc2c(c1)OCO2 returned PostGolgi ctrl 52.8*, PostGolgi yeast -2.0, Calb biofilm kill 1.1, Ecoli WT expand 0.0, tolC growth inh 4.7 and PTK2B oligo ant -0.03.
Cc1nc2ccccn2c1/C(O)=C1\C(=O)C(=O)N(CCCn2ccnc2)C1c1ccncc1 (stereo not drawn) was read as PostGolgi ctrl 15.8, PostGolgi yeast 13.4, Calb biofilm kill 1.0, Ecoli WT expand 11.0, tolC growth inh -18.0 and PTK2B oligo ant -0.37.
CN(CCO)c1c2c(nc3cc(-c4cccc(F)c4)nn13)CCCC2 was read as PostGolgi ctrl 47.1*, PostGolgi yeast -4.2, Calb biofilm kill 0.6, Ecoli WT expand 1.0 and PTK2B oligo ant -1.86.
CC(C)CCn1c(SCC(=O)OCn2nnc3ccccc3c2=O)nc2ccccc2c1=O was read as PostGolgi ctrl 19.2, PostGolgi yeast -2.0, Ecoli WT expand -2.0, tolC growth inh 13.5 and PTK2B oligo ant 0.13.
For CCOC(=O)c1cnn(-c2c(Cc3ccccc3)c(C)nc3c(-c4ccccc4)c(C)nn23)c1N the results were PostGolgi ctrl 5.2, PostGolgi yeast -5.3, Calb biofilm kill 7.0, Ecoli WT expand -10.0 and PTK2B oligo ant -3.95*.
For Cc1cccc(-n2c(=O)c3c(n4cnnc24)-c2ccccc2CC32CCCCC2)c1 the results were PostGolgi ctrl 45.9*, PostGolgi yeast -17.5, Ecoli WT expand -9.0 and PTK2B oligo ant -0.22.
Screening Cc1ccc(Cl)cc1Nc1nc(-c2sc(NC(=O)c3ccco3)nc2C)cs1 returned PostGolgi ctrl 24.6, PostGolgi yeast -3.3 and Ecoli WT expand -8.0.
Cc1c(Br)cc(C(=O)OC2CCN(C)CC2)c(C)c1C was read as PostGolgi ctrl 1.9, PostGolgi yeast -2.6, Calb biofilm kill 7.3, Ecoli WT expand 10.0, tolC growth inh 0.0 and PTK2B oligo ant 0.12.
For COc1ccc(-n2ccc(-c3nn(-c4cccc(C(F)(F)F)c4)ccc3=O)n2)cc1 the results were PostGolgi ctrl 31.0*, PostGolgi yeast 6.9, Ecoli WT expand 1.0 and PTK2B oligo ant -1.44.
For CCOc1nc(NC(=O)NS(=O)(=O)Oc2cccc(Cl)c2)nc(-c2ccccc2)n1 the results were Calb biofilm kill 0.9.
Screening CCC(=O)Nc1ccc(Cl)c(NC(=O)C(C)C)c1 returned PostGolgi ctrl 19.1, PostGolgi yeast 0.2, Calb biofilm kill 6.4, Ecoli WT expand 8.0, tolC growth inh -14.4 and PTK2B oligo ant 0.39.
Screening COC(=O)C1=C(C)NC2=C(C(=O)CCC2)C1c1ccccn1 (stereo not drawn) returned Calb biofilm kill 2.3 and tolC growth inh -3.7.
`Cc1ccc(NC(=O)c2cc3ccccc3o2)cc1S(=O)(=O)N(C)C` gave PostGolgi ctrl 7.2, PostGolgi yeast -2.1, Ecoli WT expand -4.0 and PTK2B oligo ant -3.18*.
`C/C(CCc1oc2ccccc2c1-c1ccc(C)o1)=N/O` gave PostGolgi ctrl 47.1*, PostGolgi yeast 11.6, Calb biofilm kill -1.3, Ecoli WT expand 8.0, tolC growth inh 97.5* and PTK2B oligo ant -0.55.
